Data set [1] is classed as in vivo, rabbit.
The format of data set [2] is in vivo, rabbit. The source holds these as a separate data set.
The nature of data set [3]: GLP toxicology study, ophthalmic findings in rats. It is filed as in vivo, rat. Conditions: oral administration, 1 month, 3 months, 6 months.
The nature of data set [4]: GLP toxicology study, ophthalmic findings and ERG in dogs. It is filed as in vivo, dog.
The test system of a further data set is rodent factor D. Conditions: stated in discussion, no reference given; cited from earlier work.
The conditions of data set [5]: pigmented rats, single oral dose 10 mg/kg; cited from earlier work.
Data set [6] relates to choroidal neovascularization. Conditions: mice, cited from earlier work.
Data set [7] is classed as in vivo, rat. The settings on record: single oral dose 20 mg/kg. The gist of the method:
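Male pigmented Long–Evans rats (n = 10) got a single oral dose of 20 mg/kg [14C]-labelled test compound in PEG 400:saline:DMSO 60:36.3:3.7 (v:v:v), prepared on the day of dosing. Frozen carcasses were cut into ~40 μm sagittal sections and imaged at 50 μm resolution. Densitometry gave μg equivalents/g, and tissue t1/2 came from noncompartmental analysis.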

Data set [8] is classed as in vivo, rat. The settings on record: albino rats, single oral dose 20 mg/kg, whole-body autoradiography. The essentials: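 Male albino Wistar Han rats (n = 3) got a single oral dose of 20 mg/kg [14C]-labelled test compound. It was suspended on the day of dosing in PEG 400:saline:DMSO 60:36.3:3.7 (v:v:v). Carcasses were frozen in hexane/dry ice, stored at or below −20°C, and cut into ~40 μm sagittal sections. Imaging was at 50 μm resolution. Radioactivity was quantified by image densitometry as μg equivalents/g.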

The values below come from PMC9624268 (Translational Vision Science & Technology, 2022).

Like-named read-outs stand apart in the source and are kept apart here.

As to `CC(=O)c1nn(CC(=O)N2C[C@H](F)C[C@H]2C(=O)Nc2cccc(Br)n2)c2ccc(-c3cnc(C)nc3)cc12` [Danicopan], the AUClast was 37,400 h·ng/g in data set [1] (DB rabbit, single oral dose 15 mg/kg, choroid/BrM/RPE, mean); 998 ng·h/g in data set [1] (DB rabbit, single oral dose 15 mg/kg, neural retina, mean); 1010 ng·h/g in data set [2] (NZW rabbit, single oral dose 15 mg/kg, choroid/BrM/RPE, mean); 665 ng·h/g in data set [2] (NZW rabbit, single oral dose 15 mg/kg, neural retina, mean). The MRTlast in [1] (DB rabbit, single oral dose 15 mg/kg, neural retina, mean, 15 mg/kg) turned out to be 7.83 h. In addition, in data set [1] (DB rabbits, 7.5, 15 and 50 mg/kg/dose twice daily for 15 days (data not shown)), the “dose-exposure relationship, plasma and neural retina” value was “approximate dose linearity”. In [1] (DB rabbits, 7.5, 15 and 50 mg/kg/dose twice daily for 15 days, plasma), the “time through which exposure was detected in plasma after the last dose” value came out at 24 h. In [1] (DB rabbits, between 15 and 50 mg/kg/dose twice daily for 15 days (data not shown)), the “dose-exposure relationship, choroid/BrM/RPE” value was “less-than-dose proportionality”. Further, the Cmax in [1] (Dutch Belted, rabbit, choroid/BrM/RPE, po, 15 mg/kg, DB rabbit, single oral dose 15 mg/kg, mean) was 917 ng/g; in data set [1] (Dutch Belted, rabbit, neural retina, po, 15 mg/kg, DB rabbit, single oral dose 15 mg/kg, mean), 145 ng/g; in data set [2] (New Zealand White, rabbit, choroid/BrM/RPE, po, 15 mg/kg, NZW rabbit, single oral dose 15 mg/kg, mean) it was 172 ng/g; in [2] (New Zealand White, rabbit, neural retina, po, 15 mg/kg, NZW rabbit, single oral dose 15 mg/kg, mean) it was 200 ng/g; in [2] (New Zealand White, rabbit, plasma, po, 15 mg/kg, NZW rabbit, single oral dose 15 mg/kg, mean) it was 310 ng/mL. For the same compound, the MRT last in [1] (Dutch Belted, rabbit, choroid/BrM/RPE, po, 15 mg/kg, MRTlast, DB rabbit, single oral dose 15 mg/kg, mean) was 49.7 h; in [2] (New Zealand White, rabbit, choroid/BrM/RPE, po, 15 mg/kg), 5.87 h; in data set [2] (New Zealand White, rabbit, neural retina, po, 15 mg/kg), 1.49 h; in data set [2] (New Zealand White, rabbit, plasma, po, 15 mg/kg) it was 4.01 h. The AUC(0-t) in data set [2] (New Zealand White, rabbit, plasma, po, 15 mg/kg, AUClast, NZW rabbit, single oral dose 15 mg/kg, mean) was 1430 ng·h/mL. Besides, the “clinical or histopathological ophthalmic findings” value in [3] is “no clinical or histopathological ophthalmic findings”; in data set [4] (oral administration, 14 days, 3 months, 9 months, GLP), “no clinical or histopathological ophthalmic findings”. In data set [4] (week 38, compared to pretreatment ERG), the “electroretinography (ERG) abnormalities” value is “no abnormalities were detected”. For the same compound, in the data set with rodent factor D, the “inhibitory effect on rodent factor D” value is given as “lack of an inhibitory effect”.

As to `Cc1ccc(Nc2nccc(N(C)c3ccc4c(C)n(C)nc4c3)n2)cc1S(N)(=O)=O` [Pazopanib], the “time detected in melanin-containing tissues including the uveal tract” value in data set [5] is “up to 35 days”. For the same compound, in data set [6] (3 days after a single loading dose 10 mg/kg), the plasma levels result is given as “undetectable”. In addition, the “choroidal neovascularization lesion size” value in data set [6] (single loading dose 10 mg/kg, up to 2 weeks after choroidal neovascularization induction) was “significantly reduced”.

[^14C]-danicopan: in data set [7] (pigmented rats, uveal tract (28 days)), the “time postdose at which radioactivity remained quantifiable in uveal tract” value came to 672 h. The “radioactivity in most tissues at 24 hours postdose” value in [7] (pigmented rats, whole-body autoradiography) is reported as “nonquantifiable”; in data set [8], “nonquantifiable”. The “radioactivity in plasma and whole blood” value in [7] (after 8 hours postdose) is on record as “undetectable”.

What is called Cmax is the highest concentration seen after dosing. For orientation: MRT last means the average time that molecules of a dose stay in the body. For orientation: AUC(0-t) means exposure summed from dosing to a finite time, without extrapolation to infinity.
